Measured values taken from ChEMBL document CHEMBL4715770, “Inhibition of Low Molecular Weight Protein Tyrosine Phosphatase by an Induced-Fit Mechanism” (J Med Chem, 2016).
pIC50, pKi: −log10 of the molar value.

Assays:
[1] = molecular target: T1, Low molecular weight phosphotyrosine protein phosphatase (Homo sapiens, UniProt P24666); assay: Inhibition of His-tagged LMW-PTP isoform A (unknown origin) expressed in Escherichia coli BL21 cells using para-nitrophenyl phosphate as substrate incubated for 5 to 10 mins by microplate reader based spectrophotometric analysis
T1 sequence (P24666 whole entry): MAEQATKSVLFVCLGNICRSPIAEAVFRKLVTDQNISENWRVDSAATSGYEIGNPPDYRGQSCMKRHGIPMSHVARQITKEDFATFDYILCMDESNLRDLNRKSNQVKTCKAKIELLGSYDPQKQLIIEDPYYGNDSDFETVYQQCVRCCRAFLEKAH

[2] = molecular target: T2, Tyrosine-protein phosphatase non-receptor type 9 (Homo sapiens, UniProt P43378); assay: Inhibition of His-tagged PTP-MEG2 (unknown origin) expressed in Escherichia coli BL21 cells using para-nitrophenyl phosphate as substrate incubated for 5 to 10 mins by microplate reader based spectrophotometric analysis
T2 sequence (P43378 whole entry): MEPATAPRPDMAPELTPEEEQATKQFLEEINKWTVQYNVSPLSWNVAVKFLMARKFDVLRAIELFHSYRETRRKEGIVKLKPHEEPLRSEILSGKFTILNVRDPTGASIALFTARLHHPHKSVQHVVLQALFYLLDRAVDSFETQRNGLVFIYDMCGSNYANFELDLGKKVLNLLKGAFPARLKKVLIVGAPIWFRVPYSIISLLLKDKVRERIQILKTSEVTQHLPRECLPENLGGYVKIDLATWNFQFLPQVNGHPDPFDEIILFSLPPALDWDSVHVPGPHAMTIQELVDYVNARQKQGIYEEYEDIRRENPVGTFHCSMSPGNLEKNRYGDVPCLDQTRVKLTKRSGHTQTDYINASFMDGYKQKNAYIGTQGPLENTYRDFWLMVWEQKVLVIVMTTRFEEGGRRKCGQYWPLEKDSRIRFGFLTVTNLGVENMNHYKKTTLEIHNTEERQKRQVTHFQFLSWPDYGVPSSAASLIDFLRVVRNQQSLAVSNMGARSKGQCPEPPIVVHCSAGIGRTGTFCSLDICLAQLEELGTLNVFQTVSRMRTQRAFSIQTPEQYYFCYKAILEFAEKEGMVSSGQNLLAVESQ

[3] = molecular target: T1, Low molecular weight phosphotyrosine protein phosphatase; assay: Competitive inhibition of His-tagged LMW-PTP isoform A (unknown origin) expressed in Escherichia coli BL21 cells using para-nitrophenyl phosphate as substrate by Lineweaver-Burk plot analysis
Summary of the method: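 Recombinant enzyme Ni-NTA purified (Tris pH 7.8, 500 mM NaCl, 250 mM imidazole elution), then Sephadex G75. pNPP hydrolysis in 50 mM 3,3-dimethylglutarate, pH 7.0, 25 °C. Enzyme added last to mixes of varied pNPP and inhibitor concentrations, 5-10 min, NaOH quench. p-nitrophenol read at 405 nm (ε 18,000 M-1cm-1), no-enzyme blank subtracted. Ki fitted by enzyme-kinetics regression.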

[4] = molecular target: Low molecular weight phosphotyrosine protein phosphatase (Homo sapiens) (UniProt P24666); assay: Inhibition of LMW-PTP isoform A in human HepG2 cells assessed as increase in insulin-induced Akt phosphorylation pretreated for 2 hrs followed by insulin stimulation and measured after 30 mins by Western blot analysis; type: cell-based; conditions: dose 2-16 µM
Summary of the method: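 HepG2 cells in DMEM with 10% FBS at 37 °C and 5% CO2 were grown to 60-80% confluence and serum-starved overnight. They were given vehicle or compound for 2 h, then 50 nM insulin for 30 min. Lysates were run on 10% SDS-PAGE and immunoblotted for phospho-AKT and total AKT with ECL detection. Densitometric pAKT/AKT ratios were normalized to vehicle.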

Row | Compound | pIC50 [1] | pIC50 [2] | pKi [3] | inhibition [4]
1 | O=C(Nc1cc(C(F)(F)F)cc(C(F)(F)F)c1)C(c1ccccc1)S(=O)(=O)O (stereo not drawn) | 5.19 | < 3.70 | – | –
2 | O=C(Nc1ccc(OCc2ccccc2)c(Cl)c1)C(c1ccccc1)S(=O)(=O)O (stereo not drawn) | – | < 3.70 | – | –
3 | O=C(Nc1nc2ccc([N+](=O)[O-])cc2s1)C(c1ccccc1)S(=O)(=O)O (stereo not drawn) | 5.68 | < 4.00 | 6.00 | Dose-dependent effect
4 | O=C(Nc1ccc(-n2ccnc2)cc1)C(c1ccccc1)S(=O)(=O)O (stereo not drawn) | – | < 4.00 | – | –
